# Test results: paper PMC7240828 (ACS Omega, 2020)
# Entries after “also recorded” stand apart in the source; their conditions may differ.
# How the values were obtained:
# SGLT1 = molecular target: T1, SGLT1 (Homo sapiens, UniProt P13866); test: Flavonoid uptake/transport in Caco-2 BBe1 cells with phloridzin; format: in vitro ADME; conditions: 50 μM flavonoid, 4 h; for fold change of glycoside transport by phloridzin-mediated inhibition: 1 μM phloridzin 30 min pretreatment, basolateral transport; for effect of phloridzin on cellular uptake and transport of the flavonoid / effect of phloridzin on cellular uptake of the flavonoid: 1 μM phloridzin; for effect of phloridzin on cellular uptake of the flavonoid: cell lysate
# T1 sequence (P13866 1-664): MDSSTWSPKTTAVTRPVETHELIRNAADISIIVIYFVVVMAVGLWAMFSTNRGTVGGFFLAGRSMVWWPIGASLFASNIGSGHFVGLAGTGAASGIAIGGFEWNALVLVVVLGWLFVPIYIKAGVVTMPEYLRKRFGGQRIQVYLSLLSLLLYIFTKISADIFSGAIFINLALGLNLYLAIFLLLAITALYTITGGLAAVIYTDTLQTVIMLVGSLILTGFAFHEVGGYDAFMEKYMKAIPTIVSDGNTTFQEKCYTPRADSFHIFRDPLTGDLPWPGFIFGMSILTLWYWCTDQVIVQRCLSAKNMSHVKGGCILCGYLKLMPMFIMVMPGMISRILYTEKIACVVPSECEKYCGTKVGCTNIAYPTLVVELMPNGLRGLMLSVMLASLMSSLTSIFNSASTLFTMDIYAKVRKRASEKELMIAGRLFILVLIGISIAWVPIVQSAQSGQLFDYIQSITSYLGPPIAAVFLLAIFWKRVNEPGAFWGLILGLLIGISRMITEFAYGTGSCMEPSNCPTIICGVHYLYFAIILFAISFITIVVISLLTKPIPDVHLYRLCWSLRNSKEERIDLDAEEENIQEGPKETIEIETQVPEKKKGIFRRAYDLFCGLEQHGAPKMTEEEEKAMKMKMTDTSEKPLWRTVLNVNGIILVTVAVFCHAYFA
# Summary of the method: (§1)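 Quantitation was by HPLC on a phenyl-hexyl column (DAD, 360 and 520 nm), using external standard curves from 0–50 μM. Values are expressed as percent of the amount added apically. Data are mean ± SEM of at least three independent experiments.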
# Caco-2 cells = conditions: SGLT1-depended manner; cited from earlier work
# Caco-2 BBe1 monolayers = format: in vitro ADME, human; conditions: 50 μM apical, 0.5, 2 and 4 h, cell lysate and basolateral compartment
# Summary of the method: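 Cells at passage 50–60 were grown on PET inserts (3 × 10^4 cells/well) in supplemented high-glucose DMEM at 37 °C, 5% CO2. Monolayers with TEER >400 Ω cm2 on day 9 were used. 50 μM test compound in HBSS pH 6.4 was applied apically, with HBSS/10 mM HEPES pH 7.4 basolaterally. Basolateral medium and sonicated, methanol/2% FA-extracted lysates were sampled at 0.5, 2 and 4 h.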
# Caco-2 BBe1 cells = test: Cellular glucose; format: cell-based, human; conditions: 50 μM, 2 h pretreatment, 2-NBDG fluorescence, vs positive control
# Summary of the method: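 Cells seeded at 1 × 10^5 per well and grown overnight, then PBS-washed. Pretreated with 50 μM test compound in glucose-free DMEM for 2 h. Glucose-free DMEM containing 300 μg/mL 2-NBDG was then added for another 2 h. After a PBS wash, fluorescence was read at ex 485/em 535 nm and compared with the positive control group.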
# GLUT2 = molecular target: T2, GLUT2 (Homo sapiens, UniProt P11168); test: Flavonoid uptake/transport in Caco-2 BBe1 cells with phloretin; format: in vitro ADME; conditions: 1 μM phloretin, 50 μM flavonoid, 4 h, cell lysate
# T2 sequence (P11168 1-524): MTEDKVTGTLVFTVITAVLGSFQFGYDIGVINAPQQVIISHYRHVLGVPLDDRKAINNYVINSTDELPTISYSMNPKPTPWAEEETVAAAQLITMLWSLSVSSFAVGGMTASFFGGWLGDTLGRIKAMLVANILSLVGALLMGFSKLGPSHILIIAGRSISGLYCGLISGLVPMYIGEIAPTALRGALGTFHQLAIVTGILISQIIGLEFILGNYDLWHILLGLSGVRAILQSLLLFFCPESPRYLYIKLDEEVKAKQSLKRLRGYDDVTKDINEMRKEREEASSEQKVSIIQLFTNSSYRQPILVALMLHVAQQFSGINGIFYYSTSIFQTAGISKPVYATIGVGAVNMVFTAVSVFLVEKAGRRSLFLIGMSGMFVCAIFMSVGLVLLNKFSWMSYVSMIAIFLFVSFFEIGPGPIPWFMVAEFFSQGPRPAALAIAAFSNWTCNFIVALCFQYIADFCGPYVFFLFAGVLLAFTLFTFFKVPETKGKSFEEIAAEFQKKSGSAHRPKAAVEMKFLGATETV
# Summary of the method: as §1
fold change of glycoside transport by phloridzin-mediated inhibition (SGLT1),effect of phloridzin on cellular uptake of the flavonoid (SGLT1),effect of phloretin on cellular uptake of the flavonoid (GLUT2),SMILES,effect of phloridzin on cellular uptake and transport of the flavonoid (SGLT1),inhibition of glucose uptake (Caco-2 cells),cellular uptake and transport kinetics (Caco-2 BBe1 monolayers),inhibition of glucose uptake (Caco-2 BBe1 cells)
5.77 fold,–,–,"C[C@@H]1O[C@@H](OC[C@H]2O[C@@H](Oc3c(-c4ccc(O)c(O)c4)oc4cc(O)cc(O)c4c3=O)[C@H](O)[C@@H](O)[C@@H]2O)[C@H](O)[C@H](O)[C@H]1O [rutin, quercetin 3-rutinoside]",significantly reduced the amount of cellular and transported,inhibited glucose uptake,–,–
–,–,–,O=c1c(O)c(-c2ccc(O)c(O)c2)oc2cc(O)cc(O)c12 [quercetin],no effect on the uptake and transport,–,both concentrations continued to increase; also recorded: readily permeated into the intestinal mucosa within 2 h,significantly blocked the glucose uptake
3.29 fold,less significant,–,"OC[C@H]1O[C@@H](Oc2cc3c(O)cc(O)cc3[o+]c2-c2ccc(O)c(O)c2)[C@H](O)[C@@H](O)[C@@H]1O [C-3-G, cyanidin 3-O-glucoside]",significantly reduced the amount of cellular and transported,–,continued to increase as the incubation period extends from 30 min to 4 h,–
6.45 fold,significantly inhibited by phloridzin,significantly inhibited cellular uptake,"OC[C@H]1O[C@@H](Oc2cc3c(O[C@@H]4O[C@H](CO)[C@@H](O)[C@H](O)[C@H]4O)cc(O)cc3[o+]c2-c2ccc(O)c(O)c2)[C@H](O)[C@@H](O)[C@@H]1O [cyanin, cyanidin 3,5-diglucoside]",significantly reduced the amount of cellular and transported,–,continued to increase as the incubation period extends from 30 min to 4 h,–
–,–,–,Oc1cc(O)c2cc(O)c(-c3ccc(O)c(O)c3)[o+]c2c1 [cyanidin],no effect on the uptake and transport,–,noticeable decrease; also recorded: readily permeated into the intestinal mucosa within 2 h,significantly blocked the glucose uptake

SMILES,fold change of glycoside transport by phloridzin-mediated inhibition (SGLT1),effect of phloridzin on cellular uptake of the flavonoid (SGLT1),effect of phloretin on cellular uptake of the flavonoid (GLUT2),effect of phloridzin on cellular uptake and transport of the flavonoid (SGLT1),inhibition of glucose uptake (Caco-2 cells),cellular uptake and transport kinetics (Caco-2 BBe1 monolayers),inhibition of glucose uptake (Caco-2 BBe1 cells)
"O=c1c(O[C@@H]2O[C@H](CO)[C@@H](O)[C@H](O)[C@H]2O)c(-c2ccc(O)c(O)c2)oc2cc(O)cc(O)c12 [Q-3-G, quercetin 3-β-D-glucoside]",2.31 fold,–,–,significantly reduced the amount of cellular and transported,–,–,–
